Results published in ChEMBL document CHEMBL1157552, “Antimalarial and antitubercular nostocarboline and eudistomin derivatives: synthesis, in vitro and in vivo biological evaluation” (Bioorg Med Chem, 2010).
Where a name gives a salt, the structure may show the parent alone.

Tests used:
Plasmodium falciparum = experiment: Antiparasitic activity against Plasmodium falciparum K1; format: functional, organism-based
In short: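 Tested against erythrocytic stages of the K1 strain.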

L6 = experiment: Cytotoxicity against rat L6 cells; format: cell-based
[1] = Selectivity ratio of IC50 for rat L6 cells to IC50 for Plasmodium falciparum K1; format: ADME, cell-based; details: L6 cells (cytotoxicity) versus Plasmodium falciparum K1, read-out: Ratio IC50
Leishmania donovani = experiment: Antiparasitic activity against Leishmania donovani MHOM-ET-67/L82 axenic amastigotes; format: functional, organism-based
Trypanosoma cruzi = experiment: Antiparasitic activity against Trypanosoma cruzi Tulahuen C2C4; format: functional, organism-based
In short: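 Tested against Tulahuen C2C4 amastigotes grown in L6 rat skeletal myoblasts.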

[2] = tested on: Trypanosoma brucei rhodesiense; experiment: Antiparasitic activity against Trypanosoma brucei rhodesiense STIB 900; format: functional, organism-based
In short: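 Tested against bloodstream forms of STIB 900.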

Plasmodium berghei [3] = experiment: Antiparasitic activity against Plasmodium berghei infected in mice (Mus musculus) assessed as survival days at 50 mg/kg, intraperitoneally administered 4, 24, 48, 72 hrs post infection; format: functional; details: route intraperitoneal
In short: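 Infected mice received the compounds formulated in DMSO/water, given i.p. as 4 × 50 mg/kg. Parasitaemia was measured by FACS on day 4 post infection, 24 h after the last treatment. Activity was taken as the reduction in mean % parasitaemia versus the untreated control group (n = 5 mice). Mean survival time in days was recorded.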

[4] = tested on: Corynebacterium glutamicum; experiment: Antitubercular activity against Corynebacterium glutamicum ATCC 13032; format: functional
In short: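 Grown in 7H9 medium; susceptibility determined by resazurin reduction. MIC99 is the lowest drug concentration preventing growth of 99% of cells.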

[5] = tested on: Mycolicibacterium smegmatis; experiment: Antitubercular activity against Mycobacterium smegmatis mc2 155; format: functional; details: str. MC2 155
[6] = tested on: Mycobacterium tuberculosis; experiment: Antitubercular activity against Mycobacterium tuberculosis H37Rv; format: functional
Plasmodium berghei [7] = experiment: Antiparasitic activity against Plasmodium berghei infected in mice (Mus musculus) assessed as reduction of parasitaemia at 50 mg/kg, intraperitoneally administered 4, 24, 48, 72 hrs post infection measured 24 hrs of last treatment on day 4 relative to control; format: functional; design: scale not given: the % may be the effect or the level left; details: route intraperitoneal
In short: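 Compounds formulated in DMSO/water and given i.p. at 50 mg/kg, 4 doses, to P. berghei-infected mice. Parasitaemia measured by FACS on day 4 post infection, 24 h after the last dose. Activity is the difference in mean % parasitaemia between control (n = 5 mice) and treated groups, as % of control. Mean survival time was also recorded.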

Compound	IC50 (Plasmodium falciparum) [µM]	IC50 (L6) [µM]	selectivity ratio [1]	IC50 (Leishmania donovani) [µM]	IC50 (Trypanosoma cruzi) [µM]	IC50 [2] [µM]	Survival (Plasmodium berghei [3]) [days]	MIC99 [4] [µM]	MIC99 [5] [µM]	MIC99 [6] [µM]	Activity (Plasmodium berghei [7]) [%]
C=CC[n+]1ccc2c(c1)[nH]c1ccc(Cl)cc12	0.831	126	152	196	57.8	33.5	–	–	–	–	–
C[n+]1ccc2c(c1)[nH]c1ccc(Cl)cc12.[I-] [NOSTOCARBOLINE]	–	–	–	–	–	–	7.3	> 29	290	> 29	49.6
CCCC[n+]1ccc2c(c1)[nH]c1ccc(Cl)cc12	1.62	74	46	112	104	11.6	–	–	–	–	–
O=[N+]([O-])c1ccc(C[n+]2ccc3c(c2)[nH]c2ccc(Br)cc23)cc1	1.33	18.1	14	38.2	14.1	10.8	–	–	–	–	–
CC[n+]1ccc2c(c1)[nH]c1c(Br)cccc12	6.62	153	23	> 223	170	25	–	–	–	–	–
Brc1cccc2c1[nH]c1c[n+](Cc3ccc4ccccc4c3)ccc12	0.502	3.7	7	46.4	7.9	4.4	–	–	–	–	–
C[n+]1ccc2c(c1)[nH]c1ccc(Br)cc12.[I-]	0.018	86.1	4780	> 230	132	47.2	–	–	–	–	0
CC[n+]1ccc2c(c1)[nH]c1ccc(Cl)cc12.[I-]	0.452	113	250	251	100	36.8	–	–	–	–	15.36
Clc1ccc2[nH]c3c[n+](Cc4cccc(C[n+]5ccc6c(c5)[nH]c5ccc(Cl)cc56)c4)ccc3c2c1	–	–	–	–	–	–	–	20	50	20	–
COC(=O)CCC[n+]1ccc2c(c1)[nH]c1ccc(Br)cc12	2.33	162	70	> 203	64.6	111	–	–	–	–	–
Clc1ccc2[nH]c3c[n+](CCCCCCCCCCCC[n+]4ccc5c(c4)[nH]c4ccc(Cl)cc45)ccc3c2c1	–	–	–	–	–	–	–	14	17	7	–
Clc1ccc2[nH]c3c[n+](Cc4ccccc4)ccc3c2c1	3	27	9	113	24.6	6.2	–	–	–	–	–
Clc1ccc2[nH]c3c[n+](CCCCCCCCCC[n+]4ccc5c(c4)[nH]c4ccc(Cl)cc45)ccc3c2c1	–	–	–	–	–	–	–	14	> 142	4	–
CC[n+]1ccc2c(c1)[nH]c1ccc(Br)cc12.[I-]	0.032	78.8	2440	> 223	90.5	26.4	–	–	–	–	13.25
Fc1ccc(C[n+]2ccc3c(c2)[nH]c2ccc(Cl)cc23)cc1	4.67	111	24	110	87.7	18.1	–	–	–	–	–
Fc1ccc(C[n+]2ccc3c(c2)[nH]c2c(Br)cccc23)cc1	3.28	17.5	5	53.4	28.7	3.8	–	–	–	–	–
C[n+]1c2ccccc2cc2[n-]c3ccccc3c21 [CRYPTOLEPINE HYDROCHLORIDE]	–	–	9	–	–	–	–	–	–	–	–
Clc1ccc2[nH]c3c[n+](CCCCCC[n+]4ccc5c(c4)[nH]c4ccc(Cl)cc45)ccc3c2c1.[Br-].[Br-]	–	–	–	–	–	–	–	8	20	8	0
C=CC[n+]1ccc2c(c1)[nH]c1c(Br)cccc12	6.74	112	17	123	154	26.2	–	–	–	–	–

Compound	IC50 (Plasmodium falciparum) [µM]	IC50 (L6) [µM]	selectivity ratio [1]	IC50 (Leishmania donovani) [µM]	IC50 (Trypanosoma cruzi) [µM]	IC50 [2] [µM]	Survival (Plasmodium berghei [3]) [days]	MIC99 [4] [µM]	MIC99 [5] [µM]	MIC99 [6] [µM]	Activity (Plasmodium berghei [7]) [%]
Fc1cccc(C[n+]2ccc3c(c2)[nH]c2ccc(Br)cc23)c1	2.15	41.5	19	11	25.9	5.6	–	–	–	–	–
Brc1ccc2[nH]c3c[n+](CCCc4ccccc4)ccc3c2c1	0.459	27.5	60	20.4	12.6	4.5	–	–	–	–	–
C[n+]1ccc2c(c1)[nH]c1ccccc12 [NORMELINONINE F]	–	–	> 853	–	–	–	–	–	–	–	–
Clc1ccc2[nH]c3c[n+](Cc4ccc(-c5ccc(C[n+]6ccc7c(c6)[nH]c6ccc(Cl)cc67)cc5)cc4)ccc3c2c1.[Cl-].[Cl-]	–	–	–	–	–	–	–	> 15	152	> 15	0
Clc1ccc2[nH]c3c[n+](CCCCCCCC[n+]4ccc5c(c4)[nH]c4ccc(Cl)cc45)ccc3c2c1	–	–	–	–	–	–	–	7	147	7	–
Brc1ccc2[nH]c3c[n+](Cc4ccccc4)ccc3c2c1	2.37	61.6	26	21.2	16.3	5.2	–	–	–	–	–
C[n+]1cc2[nH]c3ccccc3c2c2ccccc21 [ISONEOCRYPTOLEPINE]	–	–	18	–	–	–	–	–	–	–	–
Clc1ccc2[nH]c3c[n+](Cc4ccc(C[n+]5ccc6c(c5)[nH]c5ccc(Cl)cc56)cc4)ccc3c2c1	–	–	–	–	–	–	–	> 17	> 170	> 17	–
Brc1ccc2[nH]c3c[n+](Cc4ccc5ccccc5c4)ccc3c2c1	0.481	5.1	11	17.7	7.5	4.1	–	–	–	–	–
O=[N+]([O-])c1ccc(C[n+]2ccc3c(c2)[nH]c2ccc(Cl)cc23)cc1	2.21	42.2	19	146	32.8	21.3	–	–	–	–	–
C=CC[n+]1ccc2c(c1)[nH]c1ccc(Br)cc12.[Br-]	0.492	131	266	20.1	86.6	17.4	–	–	–	–	3.57
Clc1ccc2[nH]c3c[n+](CCOCC[n+]4ccc5c(c4)[nH]c4ccc(Cl)cc45)ccc3c2c1.[Cl-].[Cl-]	–	–	–	–	–	–	–	9	46	18	2.6
Fc1ccc(C[n+]2ccc3c(c2)[nH]c2ccc(Br)cc23)cc1	1.76	22.6	13	16.4	13.3	4.7	–	–	–	–	–
COC(=O)CCC[n+]1ccc2c(c1)[nH]c1ccc(Cl)cc12	3.14	207	66	117	115	106	–	–	–	–	–
Clc1ccc2[nH]c3c[n+](C/C=C\C[n+]4ccc5c(c4)[nH]c4ccc(Cl)cc45)ccc3c2c1.[Cl-].[Cl-]	–	–	–	–	–	–	–	5	> 188	9	11.53
Clc1ccc2[nH]c3c[n+](CCCc4ccccc4)ccc3c2c1	1.61	71.3	44	18.6	20.9	6.2	–	–	–	–	–
O=C1c2ccccc2-[n+]2ccc3c([nH]c4ccccc43)c21 [FASCAPLYSIN CHLORIDE]	0.184	–	50	–	–	–	–	–	–	–	–
Brc1cccc2c1[nH]c1c[n+](Cc3ccccc3)ccc12	2.58	28.7	11	66.5	42.9	7	–	–	–	–	–
CCCC[n+]1ccc2c(c1)[nH]c1ccc(Br)cc12	1.15	68.7	60	35.1	35.3	11.7	–	–	–	–	–
